The values that follow come from ChEMBL document CHEMBL4814076, “Discovery of a Potent and Selective Covalent Inhibitor of Bruton's Tyrosine Kinase with Oral Anti-Inflammatory Activity” (ACS Med Chem Lett, 2021).

SMILES strings stand for the structures. The source made the active and inactive calls. No cut-off for these calls is given here.

The target in data set [1] is T1, Tyrosine-protein kinase BTK (Homo sapiens, UniProt Q06187). Briefly: Covalent inhibition of recombinant human GST-tagged BTK (2 to 659 end residues) expressed in baculovirus expression system assessed as inactivation constant using NH2-KKKAPFSWYLPEEG as substrate measured every 2 mins for 2 hrs in presence of ATP by microplate reader assay.
For data set [2], the target named is T1, Tyrosine-protein kinase BTK. Briefly: Covalent inhibition of recombinant human GST-tagged BTK (2 to 659 end residues) expressed in baculovirus expression system assessed as inhibition constant using NH2-KKKAPFSWYLPEEG as substrate measured every 2 mins for 2 hrs in presence of ATP by microplate reader assay.
Data set [3] has the same target. The experiment in a line: Covalent inhibition of recombinant human GST-tagged BTK (2 to 659 end residues) expressed in baculovirus expression system assessed as Kinact/Ki ratio using NH2-KKKAPFSWYLPEEG as substrate measured every 2 mins for 2 hrs in presence of ATP by microplate reader assay.
For data set [4] the target is unchanged. Briefly: Binding affinity to recombinant unphosphorylated human GST-tagged BTK kinase domain (389 to 659 residues) expressed in insect cells incubated for 1 hr by Lanthascreen assay.
The target of data set [5] is Tyrosine-protein kinase BTK (Mus musculus, UniProt P35991). The experiment in a line: Inhibition of BTK in C57Bl/6 mouse splenocyte assessed as reduction in anti-IgM-induced CD69 expression incubated for 1 hr followed anti-IgM stimulation and measured after overnight by flow cytometry analysis. It is filed as tissue-based. In short, it runs like this:
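Mouse splenocytes stimulated with anti-IgM. CD69 expression measured as the read-out.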

The nature of data set [6]: Inhibition of BTK in Wistar rat whole blood assessed as reduction in anti-IgD-induced B220/CD86+ expression incubated for 1 hr followed anti-IgD stimulation and measured after overnight by flow cytometry analysis. It counts as tissue-based. In short, it runs like this:
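B-cell activation induced by anti-IgD in rat whole blood, read as B220+CD86+ cells.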

Data set [7] is described as follows: Half life of the compound at 25 degreeC. It counts as physicochemical.
The target of data set [8] is T1, Tyrosine-protein kinase BTK. The experiment in a line: Time dependent inhibition of recombinant human GST-tagged BTK (2 to 659 end residues) expressed in baculovirus expression system using NH2-KKKAPFSWYLPEEG as substrate measured every 2 mins for 2 hrs in presence of ATP by microplate reader assay.
A short description of data set [9]: Half life in human pooled liver microsomes at 1 uM measured up to 60 mins in presence of NADPH by LC-MS/MS analysis. It counts as ADME, Microsome.

Tyrosine-protein kinase BTK (Mus musculus, UniProt P35991), sequence (P35991 whole entry): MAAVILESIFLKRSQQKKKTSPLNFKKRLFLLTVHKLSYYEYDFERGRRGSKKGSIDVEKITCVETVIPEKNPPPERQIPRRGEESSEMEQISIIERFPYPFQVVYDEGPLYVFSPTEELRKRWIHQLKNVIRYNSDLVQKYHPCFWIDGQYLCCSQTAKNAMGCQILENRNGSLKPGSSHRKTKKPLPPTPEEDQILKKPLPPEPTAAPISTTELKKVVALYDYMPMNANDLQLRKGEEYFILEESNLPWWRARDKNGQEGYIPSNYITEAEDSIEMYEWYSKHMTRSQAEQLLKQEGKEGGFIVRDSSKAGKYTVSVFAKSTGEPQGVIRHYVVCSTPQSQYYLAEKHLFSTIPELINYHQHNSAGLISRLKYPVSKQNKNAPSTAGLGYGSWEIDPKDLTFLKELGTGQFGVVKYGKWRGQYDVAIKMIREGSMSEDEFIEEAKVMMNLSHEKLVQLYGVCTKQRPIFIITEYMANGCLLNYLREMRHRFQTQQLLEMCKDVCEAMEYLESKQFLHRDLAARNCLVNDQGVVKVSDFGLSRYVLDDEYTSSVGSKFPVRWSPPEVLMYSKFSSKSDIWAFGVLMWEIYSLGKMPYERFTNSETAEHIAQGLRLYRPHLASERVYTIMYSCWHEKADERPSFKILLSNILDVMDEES
T1 sequence (Q06187 whole entry): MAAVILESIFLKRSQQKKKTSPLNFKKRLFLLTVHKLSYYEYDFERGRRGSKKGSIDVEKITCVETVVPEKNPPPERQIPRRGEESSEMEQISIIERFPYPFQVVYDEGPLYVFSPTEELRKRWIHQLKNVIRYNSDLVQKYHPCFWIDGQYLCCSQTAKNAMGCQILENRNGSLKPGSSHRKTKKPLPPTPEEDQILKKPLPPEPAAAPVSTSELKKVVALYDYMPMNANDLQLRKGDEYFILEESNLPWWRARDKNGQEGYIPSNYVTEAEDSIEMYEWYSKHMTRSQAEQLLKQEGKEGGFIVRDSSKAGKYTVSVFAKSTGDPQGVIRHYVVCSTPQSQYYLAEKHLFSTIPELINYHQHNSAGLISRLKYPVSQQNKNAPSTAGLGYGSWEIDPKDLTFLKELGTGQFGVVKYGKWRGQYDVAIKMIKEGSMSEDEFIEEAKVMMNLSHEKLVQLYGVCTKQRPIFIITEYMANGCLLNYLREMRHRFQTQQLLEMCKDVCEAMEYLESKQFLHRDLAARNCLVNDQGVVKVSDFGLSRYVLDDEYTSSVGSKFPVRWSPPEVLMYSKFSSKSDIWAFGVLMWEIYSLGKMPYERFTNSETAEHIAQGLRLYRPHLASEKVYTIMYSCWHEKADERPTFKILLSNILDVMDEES

In the case of `C=CC(=O)N1CCC[C@@H](NC(=O)c2sc3nccc4c3c2NC(=O)N4c2ccccc2C)C1`, the Kinact in [1] was 0.000573 s⁻¹. The Ki in [2] came to 1580 nM. Further, the Ratio in data set [3] was 363 M⁻¹ s⁻¹.
Turning to `CCC(=O)N1CCC[C@@H](NC(=O)c2sc3nccc4c3c2NC(=O)N4c2ccc(OC(C)C)cc2)C1`, the IC50 in data set [4] is 6600 nM.
For `C=CC(=O)N1CCC[C@@H](NC(=O)c2sc3nccc4c3c2NC(=O)N4c2ccccc2)C1`, in [1], the Kinact came to 0.000807 s⁻¹. For the same compound, in data set [2], the Ki worked out at 6420 nM. In addition, the Ratio in data set [3] is 126 M⁻¹ s⁻¹.
Regarding `C=CC(=O)NCCNC(=O)c1sc2nccc3c2c1NC(=O)N3c1ccc(Oc2ccccc2)cc1C`, in data set [2], the Ki worked out at 51.9 nM. Besides, the IC50 in data set [5] is 7.6 nM; in [6] (Rattus norvegicus, Blood, 1 h), 210 nM.
For `C=CC(=O)N1CCC[C@@H](NC(=O)c2sc3nccc4c3c2NC(=O)N4c2ccc(Oc3ccccc3)cc2Cl)C1`, the Ki in data set [2] was determined as 12.3 nM. Moreover, the IC50 in data set [5] came out at 13 nM; in data set [6] (Rattus norvegicus, Blood, 1 h), 220 nM.
In the case of `C=CC(=O)N1CCC[C@@H](NC(=O)c2sc3nccc4c3c2NC(=O)N4c2ccc(OC(C)C)cc2C)C1`, the Ki in data set [2] stood at 337 nM. In addition, the IC50 in data set [5] is 42 nM; in data set [6] (Rattus norvegicus, Blood, 1 h) it was 460 nM.
Take `C=CC(=O)N1CCC[C@@H](NC(=O)c2sc3nccc4c3c2NC(=O)N4c2ccc(Oc3ccccc3)cc2C)C1` (stereo in doubt; 16): the Ki in [2] was 150 nM. Moreover, the IC50 was 400 nM in data set [5] and 2450 nM in [6].
Consider `O=C(N[C@@H]1CCCNC1)c1sc2nccc3c2c1NC(=O)N3c1ccc(Oc2ccccc2)cc1F`, for which the half-life in data set [7] is 46 h.
As to `C=CC(=O)N1CCC[C@@H](NC(=O)c2sc3nccc4c3c2NC(=O)N4c2cc(OC(C)C)ccc2C)C1`, the Kinact in data set [1] stood at 0.000222 s⁻¹. The Ki in [2] came out at 3290 nM. For the same compound, the Ratio in [3] is 67.5 M⁻¹ s⁻¹.
The like results for `C=CC(=O)N1CCC[C@@H](NC(=O)c2sc3nccc4c3c2NC(=O)N4c2ccc(Oc3ccccc3)cc2C(F)(F)F)C1` were, in that order, 0.000177 s⁻¹, 1850 nM and 95.7 M⁻¹ s⁻¹.
As for `C=CC(=O)N[C@H]1CCC[C@H]1NC(=O)c1sc2nccc3c2c1NC(=O)N3c1ccc(Oc2ccccc2)cc1C`, in [1], the Kinact is 0.000257 s⁻¹. The Ki in data set [2] was determined as 14.8 nM. In addition, the Ratio in [3] worked out at 17400 M⁻¹ s⁻¹. Besides, the IC50 in [5] is 80 nM; in data set [6] (Rattus norvegicus, Blood, 1 h), 100 nM.
On to `C=CC(=O)N1CCC[C@@H](NC(=O)c2sc3nccc4c3c2NC(=O)N4c2ccc(OC(C)C)cc2)C1`, for which the IC50 in data set [4] is 120 nM. Moreover, the Kinact in data set [1] came out at 0.000256 s⁻¹. In addition, the Ki in [2] turned out to be 4220 nM. Besides, the Ratio in data set [3] worked out at 60.7 M⁻¹ s⁻¹. Further, the inhibition entry in data set [8] is “Active”.
With `C=CC(=O)N1CC[C@H](NC(=O)c2sc3nccc4c3c2NC(=O)N4c2ccc(Oc3ccccc3)cc2C)C1`, in [2], the Ki worked out at 217 nM. In addition, the IC50 is 30 nM in data set [5] and 640 nM in [6] (Rattus norvegicus, Blood, 1 h).
As for `C=CC(=O)N1CC(NC(=O)c2sc3nccc4c3c2NC(=O)N4c2ccc(Oc3ccccc3)cc2C)C1`, the Ki in data set [2] came out at 141 nM. The IC50 in data set [5] worked out at 130 nM; in data set [6] (Rattus norvegicus, Blood, 1 h) it was 1740 nM.
As to `C=CC(=O)N1CCC[C@@H](NC(=O)c2sc3nccc4c3c2NC(=O)N4c2ccc(Oc3ccccc3)cc2F)C1`, the Ki in [2] was 9.2 nM. In addition, the IC50 in data set [5] was 20 nM; in data set [6] (Rattus norvegicus, Blood, 1 h), 180 nM.
On the same counts, the results for `C=CC(=O)C[C@@H]1CC[C@@H](NC(=O)c2sc3nccc4c3c2NC(=O)N4c2ccc(Oc3ccccc3)cc2C)C1` are 11.7 nM, 7.9 nM and 130 nM.
`CC(C)Oc1ccc(N2C(=O)Nc3c(C(=O)N[C@@H]4CCCNC4)sc4nccc2c34)cc1`: in data set [4], the IC50 was 3500 nM.
With `C=CC(=O)N1CCC[C@@H](NC(=O)c2sc3nccc4c3c2NC(=O)N4c2ccc(Oc3ccccc3)cc2C)C1` (stereo in doubt; 17), the Ki in data set [2] was 4.81 nM. Moreover, the half-maximal inhibitory concentration (IC50) was determined as 19 nM in [5] and 140 nM in data set [6]. For the same compound, the half-life at 1 µM in data set [9] is less than 4 min.
